# Measurements published in ChEMBL document CHEMBL1132195, “cycloSal-Pronucleotides of 2',3'-dideoxyadenosine and 2', 3'-dideoxy-2',3'-didehydroadenosine: synthesis and antiviral evaluation of a highly efficient nucleotide delivery system” (J Med Chem, 1999).
# Key:
# [1] = system: CCRF-CEM; test: In vitro cytotoxic concentration in CEM cells.; assay type: functional, Homo sapiens
# [2] = Partition coefficient (logP); assay type: physicochemical; details: octanol/water
# Method in brief: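 Compound dissolved in 1-octanol, shaken with an equal volume of water for 10 min and phases separated by centrifugation. Each phase analysed by RP-HPLC with UV detection at 260 nm. P calculated from the peak areas of the aqueous and organic phases.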
# [3] = system: C3H/3T3; test: Minimal cytotoxic concentration in C3H/3T3 cells.; assay type: functional; details: Mus musculus
# Method in brief: (§1)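 C3H/3T3 mouse embryo fibroblasts seeded at 20 000 cells/mL, incubated 24 h, infected with 80 focus-forming units of MSV for 120 min, then given fresh medium with compound dilutions. Transformation scored microscopically after 6 days; EC50 is the concentration giving 50% inhibition of transformation. MCC is the lowest concentration causing microscopically visible morphological alteration of the fibroblast cultures.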
# [4] = system: C3H/3T3; test: (§2) Effect of compound against Moloney murine sarcoma virus (MSV)-induced transformation of C3H/3T3 embryo murine fibroblasts; assay type: functional, cell-based, Mus musculus; method in brief: as §1
# [5] = system: Human immunodeficiency virus 2; test: In vitro inhibition of HIV-2 replication in human T-lymphocytic cells (CEM).; assay type: functional, organism-based
# Method in brief: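 CEM cells at 4×10^5 cells/mL infected with HIV-1 or HIV-2 (strain ROD, stocks grown in MT-4 cells) at ~100 CCID50 per mL. Infected cells mixed 1:1 with compound dilutions. Giant cell formation recorded microscopically after 4-5 days; EC50 is the 50% effective concentration.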
# [6] = Selectivity by CC50 of CEM cells/EC50 of CEM cells against HIV-1; assay type: functional, CCRF-CEM
# [7] = system: Human immunodeficiency virus 1; test: In vitro inhibition of HIV-1 replication in human T-lymphocytic cells (CEM).; assay type: functional, organism-based
# Method in brief: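 CEM cells at 4×10^5 cells/mL infected with HIV-1 or HIV-2 (strain ROD, stocks grown in MT-4 cells) at ~100 CCID50 per mL. Infected cells mixed 1:1 with compound dilutions.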
# [8] = Hydrolysis half life in glycine/HCl buffer at the specified pH of 1.5; assay type: ADME; details: pH 1.5
# Method in brief: (§3)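 Compound diluted from DMSO stock to 0.71 mM final in 24.8 mM buffer at 37 °C, with AZT as internal standard. Buffers: phosphate (Sörensen) pH 7.3; glycine/HCl pH 3.0 or 1.5. Aliquots stopped by freezing and analysed by RP-HPLC at 260 nm. Rate constant taken from the log degradation slope, half-life calculated from it; mean of duplicates.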
# [9] = Hydrolysis half life in phosphate buffer at the specified pH of 7.3; assay type: ADME; details: pH 7.3; method in brief: as §3
# [10] = Selectivity index by CC50 of CEM cells/EC50 of CEM cells against HIV-1; assay type: functional, CCRF-CEM
# [11] = Hydrolysis half life in glycine/HCl buffer at the specified pH of 3.0; assay type: ADME; details: pH 3; method in brief: as §3
# [12] = system: C3H/3T3; test: Minimal cytotoxic concentration required to cause morphological alteration of C3H/3T3 fibroblast culture cells; assay type: functional; details: Mus musculus; method in brief: as §1
# [13] = system: C3H/3T3; test: as §2; assay type: functional, cell-based; details: Mus musculus; method in brief: as §1
Compound,"CC50 ([1]; Homo sapiens, CCRF-CEM)",logP ([2]; read-out: logP),MCC [3],"EC50 ([4]; Mus musculus, C3H/3T3)",EC50 ([5]; Human immunodeficiency virus 2),SI [6],EC50 ([7]; Human immunodeficiency virus 1),half-life [8],half-life [9],SI [10],half-life [11],MCC [12],EC50 [13],logP [2],CC50 [1],EC50 ([4]; c3h/3t3),EC50 [5],EC50 [7]
Nc1ncnc2c1ncn2[C@H]1CC[C@@H](CO)O1,> 250 µM,-0.28,> 50 µM,40 µM,4.5 µM,>57,4.3 µM,,,,,,,,,,,
Cc1cccc2c1OP(=O)(OCC1CCC(n3cnc4c(O)ncnc43)O1)OC2 (centres undefined),58 µM,0.14,,> 50 µM,0.7 µM,,1.1 µM,12 min,44.5 h,53,180 min,> 50 µM,,,,,,
Nc1ncnc2c1ncn2[C@H]1C=C[C@@H](COP2(=O)OCc3ccccc3O2)O1 (some centres undefined),86 µM,0.36,,0.3 µM,0.35 µM,,0.065 µM,0.6 min,10.3 h,1329,8.4 min,> 50 µM,,,,,,
COc1ccc2c(c1)COP(=O)(OCC1CCC(n3cnc4c(N)ncnc43)O1)O2 (centres undefined),87 µM,0.64,,,0.16 µM,,0.047 µM,48 min,23.4 h,1851,732 min,> 50 µM,3.9 µM,,,,,
Nc1ncnc2c1ncn2[C@H]1C=C[C@@H](CO)O1,96 µM,-0.49,,35 µM,50 µM,,30 µM,< 0.6 min,,3,0.6 min,> 50 µM,,,,,,
OCC1CCC(n2cnc3ncnc(O)c32)O1 (centres undefined),156 µM,-1.25,,> 50 µM,4 µM,,3.5 µM,1.8 min,,44,12 min,> 50 µM,,,,,,
Cc1cccc2c1OP(=O)(OCC1CCC(n3cnc4c(N)ncnc43)O1)OC2 (centres undefined),28 µM,0.88,,,0.03 µM,,0.047 µM,31.8 min,44.3 h,585,834 min,> 50 µM,1.18 µM,,,,,
Cc1cccc2c1OP(=O)(OC[C@@H]1C=C[C@H](n3cnc4c(N)ncnc43)O1)OC2 (some centres undefined),49 µM,0.63,,1.24 µM,0.19 µM,,0.065 µM,0.588 min,32.3 h,746,9 min,> 50 µM,,,,,,
Cc1cc(C)c2c(c1)COP(=O)(OC[C@@H]1C=C[C@H](n3cnc4c(N)ncnc43)O1)O2 (some centres undefined),25 µM,0.95,,1.14 µM,0.055 µM,,0.05 µM,0.6 min,44.7 h,494,8.4 min,> 50 µM,,,,,,
Nc1ncnc2c1ncn2C1CCC(COP2(=O)OCc3ccccc3O2)O1 (centres undefined),93 µM,,,,0.13 µM,,0.03 µM,36 min,17 h,3096,774 min,> 50 µM,2.86 µM,0.59,,,,
OC[C@@H]1C=C[C@H](n2cnc3ncnc(O)c32)O1,87 µM,-0.89,,> 50 µM,> 50 µM,,4.3 µM,< 0.6 min,,20,< 0.6 min,> 50 µM,,,,,,
Cc1cc(C)c2c(c1)COP(=O)(OCC1CCC(n3cnc4c(N)ncnc43)O1)O2 (centres undefined),10 µM,1.35,,1.14 µM,0.025 µM,,0.025 µM,43.8 min,58.2 h,383,618 min,> 50 µM,,,,,,
COc1ccc2c(c1)COP(=O)(OC[C@@H]1C=C[C@H](n3cnc4c(N)ncnc43)O1)O2 (stereo in doubt; 10b (f)),,,,,,,,,,932,,,,0.48,40 µM,2.83 µM,0.05 µM,0.043 µM
COc1ccc2c(c1)COP(=O)(OC[C@@H]1C=C[C@H](n3cnc4c(N)ncnc43)O1)O2 (stereo in doubt; 10b (s)),62 µM,0.41,,,,,,,,125,,> 50 µM,,,,12.8 µM,0.33 µM,0.5 µM
COc1ccc2c(c1)COP(=O)(OC[C@@H]1C=C[C@H](n3cnc4c(N)ncnc43)O1)O2 (stereo in doubt; 10b),,,,,,,,0.66 min,14.5 h,962,8.4 min,,,,77 µM,1.21 µM,0.065 µM,0.08 µM
Cc1cn([C@H]2C=C[C@@H](CO)O2)c(=O)[nH]c1=O [STAVUDINE],56 µM,,,15 µM,0.26 µM,311,0.18 µM,,,,,,,,,,,
Cc1cn([C@H]2C[C@H](N=[N+]=[N-])[C@@H](CO)O2)c(=O)[nH]c1=O [ZIDOVUDINE],> 100 µM,0.025,,> 100 µM,0.006 µM,,,,,,,,,,,,,
